Measurements published in ChEMBL document CHEMBL2062417, “Biotinylated quercetin as an intrinsic photoaffinity proteomics probe for the identification of quercetin target proteins” (Bioorg Med Chem, 2011).
pIC50: −log10 of the molar value. Activity calls are given as the source filed them. No cut-off for these calls is given here.

Experiments:
[1] = system: Jurkat; experiment: Inhibition of heat shock-induced HSP70 expression in human Jurkat cells at 145 uM treated 2 hrs before beat shock challenge measured after 8 hrs by Western blotting; type: functional, cell-based
Outline: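 Jurkat cells (low basal HSP70) got 145 μM compound or DMSO vehicle for 2 h, then a 30 min 43 °C heat shock and 8 h recovery at 37 °C. HSP70 and actin were read by Western blot. Controls were unheated cells and heated cells with no additive.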

[2] = biological target: Calcium/calmodulin-dependent protein kinase type II subunit beta (Homo sapiens, UniProt Q13554); experiment: Inhibition of CAMK2 using autocamtide-2 as substrate after 30 mins by PKLight assay
Chain of Calcium/calmodulin-dependent protein kinase type II subunit beta (Q13554 whole entry): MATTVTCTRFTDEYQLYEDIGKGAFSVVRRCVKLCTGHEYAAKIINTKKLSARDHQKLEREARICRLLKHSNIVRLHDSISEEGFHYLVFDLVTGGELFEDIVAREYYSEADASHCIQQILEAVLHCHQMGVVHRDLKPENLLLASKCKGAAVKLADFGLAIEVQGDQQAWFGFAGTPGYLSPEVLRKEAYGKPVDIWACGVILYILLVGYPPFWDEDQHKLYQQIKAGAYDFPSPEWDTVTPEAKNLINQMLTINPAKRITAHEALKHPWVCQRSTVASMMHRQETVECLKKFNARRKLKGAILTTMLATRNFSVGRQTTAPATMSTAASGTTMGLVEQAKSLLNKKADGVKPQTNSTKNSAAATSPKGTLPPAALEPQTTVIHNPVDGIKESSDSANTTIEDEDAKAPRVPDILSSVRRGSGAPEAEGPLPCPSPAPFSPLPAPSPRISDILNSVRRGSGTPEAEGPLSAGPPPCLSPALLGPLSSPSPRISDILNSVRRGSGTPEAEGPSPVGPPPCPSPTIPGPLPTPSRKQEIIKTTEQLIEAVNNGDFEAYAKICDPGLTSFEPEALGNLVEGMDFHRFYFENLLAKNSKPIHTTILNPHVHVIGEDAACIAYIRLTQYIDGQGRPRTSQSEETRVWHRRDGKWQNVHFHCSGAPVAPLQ

`O=c1c(O)c(-c2ccc(O)c(O)c2)oc2cc(O)cc(O)c12` [QUERCETIN] was tested, and the inhibition [1] was “Active” and the pIC50 [2] was 5.52.
